ChEMBL document CHEMBL1275503, “Characterization of an ABCG-like transporter from the protozoan parasite Leishmania with a role in drug resistance and transbilayer lipid movement” (Antimicrob Agents Chemother, 2008)

Assays:
Type in all cases: functional, organism-based
[1] = test system: Leishmania infantum; test: Antileishmanial activity against Leishmania infantum promastigotes overexpressing LiABCG6 assessed as cell viability after 72 hrs by MTT assay
Procedure, shortened: (§1)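 L. infantum promastigotes (strain MHOM/ES/1993/BCN-99) grown at 28°C in modified RPMI 1640 with 20% heat-inactivated fetal bovine serum. Drug sensitivity was measured by MTT-based assay. IC50 was taken as the drug concentration giving half-maximal inhibition of cellular growth rate.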

[2] = test system: Leishmania infantum; test: Antileishmanial activity against GFP-tagged at NH2 terminus Leishmania infantum promastigotes overexpressing LiABCG6 assessed as cell viability after 72 hrs by MTT assay; procedure, shortened: as §1
[3] = test system: Leishmania infantum; test: Antileishmanial activity against GFP-tagged at COOH terminus Leishmania infantum promastigotes overexpressing LiABCG6 assessed as cell viability after 72 hrs by MTT assay; procedure, shortened: as §1

Row | SMILES | IC50 [1] [µM] | IC50 [2] [µM] | IC50 [3] [µM]
1 | CC(=O)N1CCN(c2ccc(OCC3COC(Cn4ccnc4)(c4ccc(Cl)cc4Cl)O3)cc2)CC1 (configuration not stated) [KETOCONAZOLE] | 19.3 | – | –
2 | CCN(CC)CCCCCCNc1cc(OC)cc2c(C)ccnc12 [SITAMAQUINE] | 14.3 | 7.8 | 15.2
3 | COc1cc(NC(C)CCCN)c2ncccc2c1 (configuration not stated) [PRIMAQUINE] | 54.9 | – | –
4 | OC(c1cc(C(F)(F)F)nc2c(C(F)(F)F)cccc12)C1CCCCN1 (configuration not stated) [MEFLOQUINE] | 7 | – | –
5 | CCCCCCCCCCCCCCCCCCOP(=O)([O-])OC1CC[N+](C)(C)CC1 [PERIFOSINE] | 11 | 4.2 | 12.2
6 | CCN(CC)CCCC(C)Nc1ccnc2cc(Cl)ccc12 (configuration not stated) [CHLOROQUINE] | 24.1 | – | –
7 | CC[C@@]1(O)C(=O)OCc2c1cc1n(c2=O)Cc2cc3ccccc3nc2-1 [CAMPTOTHECIN] | 34.4 | – | –
8 | CCCCCCCCCCCCCCCCCCOCC(COP(=O)([O-])OCC[N+](C)(C)C)OC (configuration not stated) [EDELFOSINE] | 11.3 | 4.8 | 12.9
9 | CCCCCCCCCCCCCCCCOP(=O)([O-])OCC[N+](C)(C)C [MILTEFOSINE] | 12.9 | 5.6 | 13.6
